For assay [1] the following is noted: 37°C, 100 mM sodium phosphate, pH 7.4; cited from earlier work.
For assay [2] the following is noted: cited from earlier work.
Assay [3] is described as follows: Imidazole binding to ferric cytoglobin by UV-Vis difference spectroscopy. Particulars: read-out: Imidazole KD; ferric protein. On the set-up: species or system human. The method in brief: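 Ferric globin (5–15 μM) was titrated with imidazole stocks (1–100 mM) to about 100–15000 μM final. Buffer was 100 mM sodium phosphate, pH 7.4, at 25 °C. UV-Vis difference spectra were taken, and the max–min absorbance difference was plotted against ligand. KD came from a 1:1 quadratic binding fit. At least triplicate, with ≥2 protein batches; mean ± SD.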

The conditions of assay [4]: cited from earlier work. This is another data set of the same source.
Assay [5] in a line: Nitrite reduction to NO by ferrous globins in the presence of excess dithionite. Particulars: 37°C, 100 mM sodium phosphate, pH 7.4, excess dithionite. It counts as biochemical, human. The essentials:
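Ran in 100 mM sodium phosphate, pH 7.4, 37 °C, with 2.5 mM dithionite to keep heme ferrous and remove O2. Globin (2–10 μM) was mixed with nitrite, typically 1–10 mM, or 250 μM–2 mM for distal-His mutants. Spectra were read over 350–700 nm and fit single-exponential; rate constants came from the nitrite series. At least triplicate, with ≥2 protein batches; mean ± SD.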

A short description of assay [6]: Oleic acid. Type of assay: binding, human. The note with it: several saturating concentrations of imidazole (Figure 5). The method in brief: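 Oleate was titrated into ferric distal-His mutant globins with imidazole present: 250 μM, or a series of imidazole levels. Difference spectra were taken by subtracting the initial spectrum. The absorbance difference at the wavelength of largest change was fit against oleate concentration to give an apparent KD. Buffer was 100 mM sodium phosphate, pH 7.4, 25 °C.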

Assay [7] in a line: Autoxidation of the ferrous-dioxygen. Type of assay: biochemical, human. The note with it: 37°C, 100 mM sodium phosphate, pH 7.4. The essentials:
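Human Cygb WT and mutants were His-tagged, expressed in SoluBL21 cells and purified on Ni-NTA. Fe(II)-O2 was formed by excess dithionite reduction, then G25 gel filtration in aerobic buffer, mixed with prewarmed buffer at 37 °C and followed spectrally for 30–60 min. For two surface mutants, deoxy protein was made in a glovebox, desalted anaerobically and mixed 4:1 with O2-saturated buffer; read at 1 spectrum/s for 1000 s. At least triplicate; mean ± SD.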

Like-named read-outs stand apart in the source and are kept apart here.

B1: Cytoglobin Wild-type: wild-type (WT) human Cygb protein, His-tagged, recombinantly expressed (protein, UniProt Q8WWM9 1-190, looked up)
Cytoglobin: MEKVPGEMEIERRERSEELSEAERKAVQAMWARLYANCEDVGVAILVRFFVNFPSAKQYFSQFKHMEDPLEMERSPQLRKHACRVMGALNTVVENLHDPDKVSSVLALVGKAHALKHKVEPVYFKILSGVILEVVAEEFASDFPPETQRAWAKLRGLIYSHVTAAYKEVGWVQQVPNATTPPATLPSSGP
modifications: His-tag
As usually defined, the Kd is the free concentration of one partner at which half of the binding sites on the other are occupied at equilibrium, for simple one-to-one binding. For B1, the Autoxidation rate in assay [1] is reported as 0.270 ± 0.020^a min^−1. Moreover, in assay [2] (Cygb with the reduced thiols), the Binding to lipids result is recorded as “little or no binding”. Also, the Kd is about 1 µM in assay [2] (read-out: KD for lipids such as oleic acid and cardiolipin); about 1000 µM in assay [3]. Besides, the “Nitrite reductase reaction rate constant” value in assay [4] (37°C, 100 mM sodium phosphate, pH 7.4) is 1.14 ± 0.07^e M^−1s^−1. Also, the Nitrite reduction rate in assay [4] (in the presence of the intramolecular disulfide bond) was 32.3 M⁻¹ s⁻¹.

B2: H81Q: human cytoglobin distal histidine His81(E7) to Gln mutant (protein, UniProt Q8WWM9 1-190, looked up, variant H81Q)
Cytoglobin: MEKVPGEMEIERRERSEELSEAERKAVQAMWARLYANCEDVGVAILVRFFVNFPSAKQYFSQFKHMEDPLEMERSPQLRKQACRVMGALNTVVENLHDPDKVSSVLALVGKAHALKHKVEPVYFKILSGVILEVVAEEFASDFPPETQRAWAKLRGLIYSHVTAAYKEVGWVQQVPNATTPPATLPSSGP
On to B2, for which the “Nitrite reductase reaction rate constant” value in assay [5] is 210 ± 44 M⁻¹ s⁻¹. The “Change of oleic acid binding (apparent KD) in the presence of imidazole” value in assay [6] was “slight upwards trend”. In assay [7], this molecule yielded an Autoxidation rate of 0.019 ± 0.005 min⁻¹.

Values taken from article PMC9283305 (Nitric oxide : biology and chemistry, 2022).
